Marks after values point to notes of the source that are not given here. Residues, ends and D or L forms follow the SMILES beside them.
Experiments:
[1] = Single- and multiple-dose i.v. pharmacokinetics in cynomolgus monkeys; assay type: in vivo, cynomolgus monkeys (Macaca fascicularis); conditions: for Cmax: 1-h i.v. infusion; for Cmax / AUC0-∞ / AUCτ / CL / λz / Vss / MRT: mean (SD); for MRT: MRTinf
[2] = Toxicity studies in cynomolgus monkeys: mortality, MTD, NOAEL; assay type: in vivo
In short: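 Cynomolgus monkeys were studied in two designs. Non-GLP range-finding: single ascending i.v. doses (0.3-10 mg/kg), then 15 mg/kg daily for 7 days, 1/sex; MTD was based on mortality, clinical observations and body weight. GLP: 0, 5, 10 or 15 mg/kg/day for 10 days by 60-min infusion, with a recovery group. NOAEL drew on clinical signs, clinical pathology and histopathology.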

LPS-induced ALI = conditions: single subcutaneous injection 25 mg/kg; cited from earlier work
[3] = both, cynomolgus monkey, plasma, iv, 15 mg/kg/day

CC[C@H](C)[C@@H]1NC(=O)[C@@H]2CSSC[C@H](NC(=O)[C@H](CCCNC(=N)N)NC(=O)[C@@H]3CSSC[C@H](NC1=O)C(=O)N[C@@H]([C@@H](C)O)C(=O)N[C@@H](CCCNC(=N)N)C(=O)NCC(=O)N[C@@H](Cc1ccccc1)C(=O)N3)C(=O)N[C@@H](CC(C)C)C(=O)N[C@H]1CSSC[C@H](NC(=O)[C@H](C(C)C)NC(=O)CNC(=O)[C@H](CCCNC(=N)N)NC(=O)[C@H](CCCNC(=N)N)NC1=O)C(=O)N[C@@H](CCCNC(=N)N)C(=O)N2 [RTD-1, Rhesus theta (θ) defensin-1] (HELM PEPTIDE1{G.F.C.R.C.L.C.R.R.G.V.C.R.C.I.C.T.R}$PEPTIDE1,PEPTIDE1,3:R3-16:R3|PEPTIDE1,PEPTIDE1,5:R3-14:R3|PEPTIDE1,PEPTIDE1,7:R3-12:R3|PEPTIDE1,PEPTIDE1,1:R1-18:R2$$$V2.0)
Cmax ([1]; 0.3 mg/kg Day 1, n=2): 582 (109) ng/mL | AUC0-∞ ([1]; 0.3 mg/kg Day 1, n=2): 617 (137) ng · h/mL | AUCτ ([1]; 0.3 mg/kg Day 1, n=2): 591 (145) ng · h/mL | CL ([1]; 0.3 mg/kg Day 1, n=2): 498 (111) mL/h/kg | λz ([1]; 0.3 mg/kg Day 1, n=2): 0.523 (0.119) h^−1 | Cmax ([1]; 1 mg/kg Day 1, n=2): 2,560 (820) ng/mL | AUC0-∞ ([1]; 1 mg/kg Day 1, n=2): 3,875 (973) ng · h/mL | AUCτ ([1]; 1 mg/kg Day 1, n=2): 3,818 (961) ng · h/mL | CL ([1]; 1 mg/kg Day 1, n=2): 266 (66.9) mL/h/kg | λz ([1]; 1 mg/kg Day 1, n=2): 0.251 (0.035) h^−1 | AUCτ ([1]; 3 mg/kg Day 1, n=2): 10,334 (2,239) ng · h/mL | λz ([1]; 3 mg/kg Day 1, n=2): 0.078 (0.017) h^−1 | Cmax ([1]; 5 mg/kg Day 1, n=6): 10,700 (2,455) ng/mL | AUCτ ([1]; 5 mg/kg Day 1, n=6): 27,160 (4,286) ng · h/mL | λz ([1]; 5 mg/kg Day 1, n=6): 0.323 (0.016) h^−1 | AUCτ ([1]; 5 mg/kg Day 10, n=6): 38,936 (9,829) ng · h/mL | CL ([1]; 5 mg/kg Day 10, n=6): 136 (36.5)# mL/h/kg | λz ([1]; 5 mg/kg Day 10, n=6): 0.157 (0.009)# h^−1 | accumulation: mean AUCτ day 10 vs mean AUC0-∞ day 1 ([1]; 5 mg/kg/day): approximately 1.4 fold | Cmax ([1]; 10 mg/kg Day 1, n=8): 26,675 (8,240) ng/mL | AUCτ ([1]; 10 mg/kg Day 1, n=8): 76,083 (23,562) ng · h/mL | CL ([1]; 10 mg/kg Day 1, n=8): 143 (48.2)* mL/h/kg | λz ([1]; 10 mg/kg Day 1, n=8): 0.192 (0.034)* h^−1 | AUCτ ([1]; 10 mg/kg Day 10, n=6): 117,529 (26,077) ng · h/mL | CL ([1]; 10 mg/kg Day 10, n=6): 88.5 (18.5)* mL/h/kg | Vss ([1]; 10 mg/kg Day 10, n=6): 624 (88.2) mL/kg | λz ([1]; 10 mg/kg Day 10, n=6): 0.120 (0.018)* h^−1 | accumulation: mean AUCτ day 10 vs mean AUC0-∞ day 1 ([1]; 10 mg/kg/day): ~1.5 fold | Cmax ([1]; 15 mg/kg Day 1, n=12): 46,458 (15,247)† ng/mL | AUCτ ([1]; 15 mg/kg Day 1, n=12): 138,135 (34,942) ng · h/mL | CL ([1]; 15 mg/kg Day 1, n=12): 114 (25.7) mL/h/kg | Vss ([1]; 15 mg/kg Day 1, n=12): 629 (176)† mL/kg | λz ([1]; 15 mg/kg Day 1, n=12): 0.149 (0.019)† h^−1 | AUCτ ([1]; 15 mg/kg Day 4, n=2): 139,595 (2,366) ng · h/mL | λz ([1]; 15 mg/kg Day 4, n=2): 0.072 (0.020) h^−1 | AUCτ ([1]; 15 mg/kg Day 7, n=2): 154,149 (12,406) ng · h/mL | λz ([1]; 15 mg/kg Day 7, n=2): 0.071 (0.017) h^−1 | Cmax ([1]; 15 mg/kg Day 10, n=9): 32,233 (13,933)† ng/mL | AUCτ ([1]; 15 mg/kg Day 10, n=9): 173,315 (67,934) ng · h/mL | Vss ([1]; 15 mg/kg Day 10, n=9): 1,139 (411)† mL/kg | λz ([1]; 15 mg/kg Day 10, n=9): 0.078 (0.020)† h^−1 | MRT ([1]; both, cynomolgus monkey, plasma, iv, 0.3 mg/kg, 0.3 mg/kg Day 1, n=2): 1.24 h | MRT ([1]; both, cynomolgus monkey, plasma, iv, 1 mg/kg, 1 mg/kg Day 1, n=2): 1.82 h | MRT ([1]; both, cynomolgus monkey, plasma, iv, 3 mg/kg, 3 mg/kg Day 1, n=2): 4.3 h | MRT ([1]; both, cynomolgus monkey, plasma, iv, 5 mg/kg, 5 mg/kg Day 1, n=6): 2.94 h | MRT ([1]; both, cynomolgus monkey, plasma, iv, 5 mg/kg, 5 mg/kg Day 10, n=6): 4.84 h | MRT ([1]; both, cynomolgus monkey, plasma, iv, 10 mg/kg, 10 mg/kg Day 1, n=8): 4.4 h | MRT ([1]; both, cynomolgus monkey, plasma, iv, 10 mg/kg, 10 mg/kg Day 10, n=6): 7.2 h | MRT ([1]; both, cynomolgus monkey, plasma, iv, 15 mg/kg, 15 mg/kg Day 1, n=12): 5.48 h | MRT ([1]; both, cynomolgus monkey, plasma, iv, 15 mg/kg, 15 mg/kg Day 4, n=2): 11.8 h | MRT ([1]; both, cynomolgus monkey, plasma, iv, 15 mg/kg, 15 mg/kg Day 7, n=2): 12.3 h | MRT ([1]; both, cynomolgus monkey, plasma, iv, 15 mg/kg, 15 mg/kg Day 10, n=9): 12 h | level at 288 h [1, 3]: 537 ng/mL | level at 576 h [1, 3]: 12.5 ng/mL | time plasma concentrations detectable post-end of infusion ([1]; single dose of 0.3 or 1 mg/kg): up to 12 h | mortality ([2]; GLP 10-day repeat-dose TK study, any dose level (5-15 mg/kg/day)): no mortality or unscheduled euthanasia | NOAEL ([2]; GLP 10-day repeat-dose i.v.): 15 mg/kg/day | mean AUC0-∞ (LPS-induced ALI): ~9,001 ng · h/mL

Reference: PMC8923172 (Antimicrobial Agents and Chemotherapy, 2022)
